From ChEMBL document CHEMBL1138216, “Design and synthesis of novel derivatives of the muscarinic agonist tetra(ethylene glycol)(3-methoxy-1,2,5-thiadiazol-4-yl) [3-(1-methyl-1,2,5,6-tetrahydropyrid-3-yl)-1,2,5-thiadiazol-4-yl] ether (CDD-0304): effects of structural modifications on the binding and activity at muscarinic receptor …” (J Med Chem, 2006) come the findings set out here.

Assay [1] has as its target T1, Muscarinic acetylcholine receptor M1 (Homo sapiens, UniProt P11229).
T1 sequence (P11229 whole entry): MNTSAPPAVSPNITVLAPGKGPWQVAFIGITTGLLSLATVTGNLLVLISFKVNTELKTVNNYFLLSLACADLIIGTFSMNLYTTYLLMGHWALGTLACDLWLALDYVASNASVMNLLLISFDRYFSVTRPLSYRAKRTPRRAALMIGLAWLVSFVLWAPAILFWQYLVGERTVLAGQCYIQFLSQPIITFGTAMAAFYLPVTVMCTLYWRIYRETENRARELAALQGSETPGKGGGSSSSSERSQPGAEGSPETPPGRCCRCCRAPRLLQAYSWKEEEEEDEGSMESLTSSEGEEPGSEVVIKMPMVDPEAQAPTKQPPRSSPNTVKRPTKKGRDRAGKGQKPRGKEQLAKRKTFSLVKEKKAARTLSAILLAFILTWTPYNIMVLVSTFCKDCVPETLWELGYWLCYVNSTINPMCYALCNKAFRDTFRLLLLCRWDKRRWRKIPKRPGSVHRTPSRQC
Description: Inhibition of [3H](R)-QNB binding to human M1 receptor expressed in A9 L cells. The assay is classed as cell-based, A9L.

The target of assay [2] is T2, Muscarinic acetylcholine receptor M3 (Homo sapiens, UniProt P20309). The experiment in a line: Agonist activity at human M3 receptor expressed in A9 L cells assessed as stimulation of phosphoinositide hydrolysis relative to carbachol. The assay is classed as functional, cell-based. The following applies: L929. In a few lines:
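A9 L cells stably expressing the receptor, seeded 24 h, labelled overnight with 10 µCi/mL [3H]inositol in inositol-free DMEM; ligands in HBSS with 10 mM LiCl, 20 mM HEPES, 37 °C, 1 h; formic acid extraction, inositol phosphates counted by SPA beads.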
Target sequence in this assay (P20309 whole entry, looked up): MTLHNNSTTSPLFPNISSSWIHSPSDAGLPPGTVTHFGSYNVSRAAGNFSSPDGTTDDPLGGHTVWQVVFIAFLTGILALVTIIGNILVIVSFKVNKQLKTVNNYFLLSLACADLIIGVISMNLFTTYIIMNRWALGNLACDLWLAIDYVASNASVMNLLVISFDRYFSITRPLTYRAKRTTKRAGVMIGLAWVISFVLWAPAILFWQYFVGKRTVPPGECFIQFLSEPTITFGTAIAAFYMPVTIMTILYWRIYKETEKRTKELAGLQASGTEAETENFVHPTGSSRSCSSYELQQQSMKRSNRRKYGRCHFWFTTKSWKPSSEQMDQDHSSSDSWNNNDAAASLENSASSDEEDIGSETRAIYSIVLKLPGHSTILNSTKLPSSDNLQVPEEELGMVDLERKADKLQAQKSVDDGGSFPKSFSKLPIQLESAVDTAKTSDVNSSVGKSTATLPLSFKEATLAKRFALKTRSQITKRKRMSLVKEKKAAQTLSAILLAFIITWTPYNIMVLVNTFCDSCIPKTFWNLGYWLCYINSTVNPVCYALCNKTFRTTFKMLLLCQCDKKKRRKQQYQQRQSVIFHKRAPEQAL

Assay [3] deals with Muscarinic acetylcholine receptor M1 (Homo sapiens, UniProt P11229, Q185E). The format is functional, cell-based, L929.
Sequence of Muscarinic acetylcholine receptor M1 (Homo sapiens, UniProt P11229, Q185E) (P11229 whole entry Q185E): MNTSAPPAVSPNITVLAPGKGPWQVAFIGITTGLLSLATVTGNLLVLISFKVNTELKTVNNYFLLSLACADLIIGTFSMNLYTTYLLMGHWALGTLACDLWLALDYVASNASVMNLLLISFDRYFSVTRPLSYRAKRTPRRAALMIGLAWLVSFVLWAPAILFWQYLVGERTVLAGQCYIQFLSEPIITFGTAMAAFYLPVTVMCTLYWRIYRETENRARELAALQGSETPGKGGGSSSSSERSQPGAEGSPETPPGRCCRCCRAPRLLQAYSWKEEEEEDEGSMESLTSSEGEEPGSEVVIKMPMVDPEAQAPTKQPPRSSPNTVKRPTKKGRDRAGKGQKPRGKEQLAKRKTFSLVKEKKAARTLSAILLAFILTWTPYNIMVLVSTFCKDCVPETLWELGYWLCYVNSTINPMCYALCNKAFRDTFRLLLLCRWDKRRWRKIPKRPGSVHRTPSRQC
The target in assay [4] is T3, Muscarinic acetylcholine receptor M4 (Homo sapiens, UniProt P08173).
T3 sequence (P08173 whole entry): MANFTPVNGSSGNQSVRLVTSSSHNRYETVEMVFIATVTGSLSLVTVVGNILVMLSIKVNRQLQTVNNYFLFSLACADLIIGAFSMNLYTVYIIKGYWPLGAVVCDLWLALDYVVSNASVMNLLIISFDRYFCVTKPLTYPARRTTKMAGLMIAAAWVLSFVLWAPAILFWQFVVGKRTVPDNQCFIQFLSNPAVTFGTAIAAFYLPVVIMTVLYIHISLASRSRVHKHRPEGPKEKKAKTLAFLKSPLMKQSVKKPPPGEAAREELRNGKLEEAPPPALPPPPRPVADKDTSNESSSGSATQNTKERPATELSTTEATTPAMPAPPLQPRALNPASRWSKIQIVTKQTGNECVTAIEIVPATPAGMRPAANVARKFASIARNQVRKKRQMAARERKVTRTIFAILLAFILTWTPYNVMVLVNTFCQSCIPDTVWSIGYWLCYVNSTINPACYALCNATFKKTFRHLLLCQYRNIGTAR
Description: Activity at human M4 receptor assessed as inhibition of forskolin-stimulated cAMP accumulation. The assay is classed as functional.

Assay [5] deals with T4, Muscarinic acetylcholine receptor M4 (Homo sapiens) (UniProt P08173).
T4 sequence (whole entry): T3 sequence (P08173 whole entry)
Description: Activity at human M4 receptor assessed as inhibition of forskolin-stimulated cAMP accumulation relative to carbachol. The format is functional.

Assay [6] addresses T2, Muscarinic acetylcholine receptor M3. The experiment in a line: Antagonist activity at human M3 receptor assessed as inhibition of carbachol […]. The note with it: read-out: pA2 (converted).
Target sequence in this assay (P20309 whole entry): as the sequence (P20309 whole entry, looked up) above
For assay [7], the target named is T5, Muscarinic acetylcholine receptor M1/M5 chimeric protein (Homo sapiens, UniProt P08912+P11229).
T5 sequence (P11229 whole entry): T1 sequence (P11229 whole entry)
T5 sequence (P08912 whole entry): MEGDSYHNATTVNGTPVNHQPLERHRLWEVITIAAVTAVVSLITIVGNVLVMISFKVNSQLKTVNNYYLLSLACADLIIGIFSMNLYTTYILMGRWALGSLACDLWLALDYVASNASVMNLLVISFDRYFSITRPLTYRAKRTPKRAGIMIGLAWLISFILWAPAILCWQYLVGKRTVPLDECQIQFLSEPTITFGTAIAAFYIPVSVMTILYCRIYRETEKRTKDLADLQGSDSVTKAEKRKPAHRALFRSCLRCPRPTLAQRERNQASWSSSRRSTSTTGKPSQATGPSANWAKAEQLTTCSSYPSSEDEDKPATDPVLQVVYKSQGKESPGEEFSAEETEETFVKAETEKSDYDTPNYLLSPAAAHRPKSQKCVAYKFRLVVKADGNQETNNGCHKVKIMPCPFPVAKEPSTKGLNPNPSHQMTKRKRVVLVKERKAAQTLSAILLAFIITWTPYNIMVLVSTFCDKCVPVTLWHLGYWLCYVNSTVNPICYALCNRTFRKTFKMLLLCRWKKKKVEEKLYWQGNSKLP
The experiment in a line: Inhibition of [3H](R)-QNB binding to human M1/M5(o2) chimeric receptor expressed in A9 L cells. The format is cell-based, A9L.

Assay [8] concerns the target T5, Muscarinic acetylcholine receptor M1/M5 chimeric protein. Description: Inhibition of [3H](R)-QNB binding to human M1/M5(o3) chimeric receptor expressed in A9 L cells. The assay is classed as cell-based, A9L.
For assay [9] the target is unchanged. Description: Inhibition of [3H](R)-QNB binding to human M1/M5(o2o3) chimeric receptor expressed in A9 L cells. The assay is classed as cell-based, A9L.
Assay [10] has the same target. The experiment in a line: Agonist activity at human M1/M5(o2) chimeric receptor expressed in A9 L cells assessed as stimulation of phosphoinositide hydrolysis. The assay is classed as functional, cell-based, L929.
Assay [11] shares this target. The experiment in a line: Agonist activity at human M1/M5(o3) chimeric receptor expressed in A9 L cells assessed as stimulation of phosphoinositide hydrolysis. The assay is classed as functional, cell-based, L929.
Assay [12] has as its target Muscarinic acetylcholine receptor M1 (Homo sapiens, UniProt P11229, E170K). The assay is classed as functional, cell-based, L929.
In assay [13] the test system is Rattus norvegicus. The experiment in a line: Antipsychotic activity in Sprague-Dawley rat assessed as ability to reverse apomorphine effect on prepulse inhibition of the startle response at 1 mg/kg, sc. The format is functional, organism-based. More on the design: dose 1 mg/kg. In a few lines: (§1)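 Male Sprague-Dawley rats, 250-300 g, habituated a day before. Drug in water or saline sc (1 mL/kg) 25 min, apomorphine 1.0 mg/kg 5 min pre-test; muscarinic agonists 0.1-3 mg/kg. Session of 15 each pulse-alone (120 dB, 100 ms) and pulse preceded 200 ms by 20 ms prepulse 12 dB above 70 dB background; 12 rats/group; %PPI calculated.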

In assay [14] the test system is Rattus norvegicus. The experiment in a line: Antipsychotic activity in Sprague-Dawley rat assessed as ability to reverse apomorphine effect on prepulse inhibition of the startle response at 3 mg/kg, sc. The format is functional, organism-based. Details: dose 3 mg/kg. In a few lines:
as §1

Assay [15] has as its target T2, Muscarinic acetylcholine receptor M3. The experiment in a line: Agonist activity at human M3 receptor expressed in A9 L cells assessed as stimulation of phosphoinositide hydrolysis. The format is functional, cell-based, L929.
Target sequence in this assay (P20309 whole entry): as the sequence (P20309 whole entry, looked up) above
Assay [16] concerns Rattus norvegicus. The experiment in a line: Antipsychotic activity in sc dosed Sprague-Dawley rat assessed as ability to reverse apomorphine effect on prepulse inhibition of the startle response. The assay is classed as functional, organism-based. In a few lines: as §1

Each structure is given as a SMILES string. Activity calls are given as the source filed them. The calls are words filed in the database; no cut-off is given here.

Sequence of Muscarinic acetylcholine receptor M1 (Homo sapiens, UniProt P11229, E170K) (P11229 whole entry E170K): as the sequence (P11229 whole entry Q185E) above, with E170K, E185Q counted along it

Regarding `COc1nsnc1OCCOCCOCCOCCOc1nsnc1C1=CCCN(C)C1`, the inhibition constant (Ki) in assay [1] was 50.1 nM; in [7], 200 nM; in assay [8], 126 nM; in assay [9], 316 nM. Besides, the result in assay [2] was inactive. Further, the half-maximal effective concentration (EC50) in [3] is 251 nM; in assay [10], 79.4 nM; in assay [11], 100 nM; in assay [12], 2000 nM. The 50% inhibitory concentration (IC50) in [4] is 12.6 nM. Also, in [5], the Imax worked out at 40%. Besides, in assay [6], the Kb was 158 nM. Also, the outcome in the assay with Rattus norvegicus [13] and in the assay on Rattus norvegicus [14] was Active.

On to `CCCCCCOc1nsnc1C1=CCCN(C)C1` [XANOMELINE], for which the EC50 in assay [15] is 25100 nM. Besides, in [2], the Smax worked out at 80%. Further, the Imax in [5] turned out to be 77%. Also, the outcome in the assay with Rattus norvegicus [16] was inactive.
